Most compounds without a hit are left out; they make up all but 4.5% or so of the library.
PERK inhibitor: blocks human PERK kinase; 220,000 compounds, 0.17% hits; Q9NZJ5; CHO PERK-DD fusion, SEAP luminescence translation reporter; inhibition, % at 5.6 µM; AID 1416;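 active = inhibition above the mean inhibition of all tested compounds plus 3 SD, set separately per screening campaign, cut at about 2.9% in these data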;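 also: PERK kinase domain activated by AP20187 dimerizer at 100 nM; 0% = DMSO with dimerizer and 100% = rapamycin at 8.4 µM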
STAT1 act: STAT1 signaling activation. NIH 3T3 STAT1-luciferase reporter, IFN-gamma, luminescence; 100% = IFN-gamma alone, no compound. activation (% of control), % at 5.5 µM. 200,000 compounds, 2.6% hits. AID 932;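 active = activation above the screen-wide mean activation plus 3 SD, cut at about 130% in these data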;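 also: raw ratio to IFN-gamma control signal so 100% means no change and 0% no light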
Mdm2 ligase inh: blocks human Mdm2 ubiquitin ligase activity | signal enhancement, % at 5 µM | cell-based MDM2 ubiquitination luciferase reporter, 2 h; 0 = plate control, 100 = twice control, blank-subtracted | 210,000 compounds, 0.11% hits | Q00987;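 active = signal enhancement of 30% or more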;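 also: luminescence tracks abundance of the self-degrading MDM2-luciferase fusion protein; higher signal means inhibition of MDM2 E3 ligase activity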
Target sequence (Q00987 whole entry, looked up, the tested form may be a part): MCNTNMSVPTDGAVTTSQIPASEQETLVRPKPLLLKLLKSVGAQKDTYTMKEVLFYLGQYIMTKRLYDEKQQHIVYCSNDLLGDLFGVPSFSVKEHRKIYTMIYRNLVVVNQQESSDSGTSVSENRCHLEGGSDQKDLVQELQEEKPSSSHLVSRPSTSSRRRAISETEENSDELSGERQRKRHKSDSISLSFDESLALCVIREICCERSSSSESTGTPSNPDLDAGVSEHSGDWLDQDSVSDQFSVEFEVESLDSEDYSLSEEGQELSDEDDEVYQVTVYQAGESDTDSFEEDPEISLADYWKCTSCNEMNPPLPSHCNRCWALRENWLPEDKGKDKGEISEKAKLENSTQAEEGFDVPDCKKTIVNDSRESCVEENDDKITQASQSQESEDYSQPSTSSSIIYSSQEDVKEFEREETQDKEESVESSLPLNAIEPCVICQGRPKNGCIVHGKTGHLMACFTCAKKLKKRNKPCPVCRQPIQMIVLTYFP
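Buffer or medium: Cells held in DMEM | Assay system: Stable mammalian line carrying autodegrading MDM2–luciferase fusion reporter | Quantity: 2000 cells/well | Times: 4 h settle plus 2 h compound, 37 °C | Doses: One concentration, 5 µM, with 0.2% DMSO | Technique: Luminescence with SteadyLite reagent, 15 min at room temperature | Benchmarks: Plate controls and plate blanks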
APP 5'UTR act: APP 5'UTR luciferase reporter activation | 190,000 compounds, 1% hits | activation, % at 2 µM | SH-SY5Y APP 5'UTR luciferase reporter, luminescence; zero percent = DMSO vehicle wells;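 active = activation above a set limit, based on mean plus 3 SD of controls, cut at about 140% in these data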
NF-kB expr up: NF-kB expression increase, human neuronal cells; AID 1239; NF-kB reporter expression; hits give high values; fold change at 12.5 µM; 190,000 compounds, 1.6% hits; in the data active = fold change above about 3.3
AHR activator: human AHR activation | P35869 | activation, % at 5 µM | 320,000 compounds, 2.5% hits | AHR-responsive luciferase reporter cells, luminescence; in the data active = activation above about 47%;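 also: 0% = vehicle wells and 100% = reference agonist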
An asterisk follows results filed as active; . = no result given.

SMILES	PERK inhibitor	STAT1 act	Mdm2 ligase inh	APP 5'UTR act	NF-kB expr up	AHR activator
CCCn1c(NC(=O)c2ccccc2Br)nc2ccccc21	-0.2	104.4	-14.7	-5.9	1.13	47.3*
Cc1noc(C(=O)Nc2sc3c(c2C#N)CCC3)c1Cl	-0.3	102.2	-8.6	20.5	1.2	47.0*
CCOc1ccccc1NC(=O)N1CCc2ccccc2C1	.	.	.	.	.	68.4*
Clc1ccc(-c2cn3cccnc3n2)cc1Cl	-0.6	121.3	-14.5	36.5	1.74	33.3
CC(C)(C)n1nnnc1C(c1cccnc1)N1CCN(c2ccccc2)CC1 (stereo unspecified)	-0.1	93.6	-5.9	-4.5	1.18	-1.3
O=C(O)c1cc(S(=O)(=O)N2CCN(S(=O)(=O)c3ccc4ccccc4c3)CC2)ccc1Br	.	.	.	.	.	-0.7
CCCCn1nc2cc(C(=O)NCCc3cccs3)ccc2c1OCC	-1.2	112.6	-18.0	7.5	1.3	11.9
CN1C(=O)c2ccc(C(=O)Nc3ccccc3O)cc2C1=O	.	.	.	.	.	55.8*
CN=c1sc(C(=O)Nc2ccccc2)c(C)n1C	1.5	101.9	-5.3	7.9	1.09	71.5*
COc1ccc(NC(=O)c2cc(-c3ccccc3Cl)on2)cc1	.	.	.	.	.	55.7*
CC(=O)c1cccc(NC(=S)N2CCN(CCN3C(=O)c4cccc5cccc(c45)C3=O)CC2)c1	0.6	100.9	1.5	3.1	1.45	1.3
Brc1ccc2[nH]c3c(NCc4ccccn4)ncnc3c2c1	0.9	.	6.9	.	.	78.0*
O=C(CCNc1cc(Cl)cc(Cl)c1)c1cccs1	1.6	98.6	-6.8	14.6	1.25	11.7
CCCC(=O)Nc1sc2c(c1C#N)CCCCC2	0.2	118.5	-4.3	14.2	3.86*	4.5
Oc1ccc(-c2csc(Nc3ccccn3)n2)cc1O	.	.	.	.	.	31.3
CCC(=O)Nc1cc(-c2cc3ccccc3oc2=O)ccc1OC	0.4	117.7	-20.7	78.0	0.93	16.9
Cc1cc(C)n(/N=C/c2cc([N+](=O)[O-])ccc2O)c(=O)c1	1.0	110.0	-13.0	1.3	1.46	4.3
O=C(Nc1ccccc1Br)c1ccc(N2CCCC2=O)cc1	.	.	.	.	.	-3.3
Cc1ccsc1C(=O)OC(C)C(=O)Nc1ccc(Cl)cn1 (stereo unspecified)	.	.	.	.	.	0.3
CNC(=S)N1N=C2c3ccccc3CCC2C1c1ccccc1Cl (stereo unspecified)	0.8	.	-12.8	.	.	2.8
Cn1ccnc1SCC(=O)Nc1sccc1C#N	0.9	101.1	-18.0	-4.1	1.11	50.7*
O=C(Nc1nc(-c2ccc(-c3ccccc3)cc2)cs1)c1cc([N+](=O)[O-])ccc1N1CCOCC1	-0.3	106.6	-6.2	14.6	1.1	-0.5
COc1ccc2nc(SCC(=O)c3ccco3)[nH]c2c1	0.9	130.3*	-12.8	93.3	2.9	6.1
O=C(Nc1cccc(Cl)c1)c1cc(-c2ccco2)on1	.	.	.	.	.	-3.0
O=C(Nc1ccc(-c2nc3ccccc3s2)c(OC(=O)c2ccccc2)c1)c1ccccc1	0.9	101.1	-3.9	207.9*	1.49	2.2
SMILES	PERK inhibitor	STAT1 act	Mdm2 ligase inh	APP 5'UTR act	NF-kB expr up	AHR activator
Cc1ccc(C(=O)N/C(=C\c2ccc(-c3ccccc3[N+](=O)[O-])o2)C(=O)NCCN(C)C)cc1	.	.	.	.	.	51.8*
O=C(Nc1ccccc1)c1ccn[nH]1	0.7	138.5*	-13.8	80.1	3.39*	-2.1
COc1ccc(OCC(=O)Nc2nccs2)cc1	2.1	69.2	-54.8	104.3	3.91*	14.8
Nc1nc(Nc2ccc(Cl)cc2)nc2ccccc12	-0.1	78.2	7.2	114.6	5.98*	7.1
Cc1nc(C)c(-c2csc(Nc3ccc(F)cc3)n2)s1	-1.2	142.3*	-6.8	74.9	1.17	35.0
CN(C)c1ccc(/C=C2\SC(=O)N(CC(O)Cn3c4ccccc4c4ccccc43)C2=O)cc1 (stereo unspecified)	-0.2	103.4	-19.3	.	0.96	10.6
CC1(C(=O)OCC(=O)c2c[nH]c3ccccc23)CC1(Cl)Cl (stereo unspecified)	-0.7	137.7*	-13.5	144.6*	2.33	16.1
c1ccc(Cc2nc(-c3ccccn3)no2)cc1	-0.1	124.8	-22.0	66.9	1.61	1.0
C/C(N)=C(/C#N)C(=O)CSc1nc2ccc(C)cc2[nH]1	-0.1	150.4*	-25.5	140.8*	4.31*	43.0
O=C(COC(=O)c1ccccc1Cc1ccccc1)Nc1ccc(SC(F)F)cc1	0.9	132.0*	-21.9	93.2	1.24	0.9
Cc1cccc(N2N=C(C(=O)O)CCC2=O)c1	.	.	.	.	.	7.2
CC(C)(C)n1ncc2c(=O)n(CC(=O)NCc3ccccc3)cnc21	-0.2	149.0*	-44.0	167.9*	3.01	4.5
Cc1cc(C)cc(N(CC(=O)Nc2ccc(-c3nc4ccc(C)cc4s3)cc2)S(C)(=O)=O)c1	0.3	141.9*	-5.0	57.5	1.22	4.2
COc1ccc(Cl)cc1NC(=O)CCNC(=O)OCc1ccccc1	0.9	103.1	-6.0	5.8	1.03	-1.2
COc1ccc(C(=O)/C=C/c2ccccc2)c(O)c1	1.1	115.0	3.7	26.4	2.11	9.0
COc1ccccc1NC(=S)NCc1ccccn1	0.6	112.0	-3.0	.	0.92	10.3
CCOC(=O)Cc1csc(NC(=O)C(CC(C)C)NC(=O)C2CCCCC2)n1 (stereo unspecified)	1.3	101.7	-10.5	7.0	0.91	1.4
COC(=O)C(C(=O)OC)C(C[N+](=O)[O-])c1ccc(O)c(OC)c1 (stereo unspecified)	-0.1	101.6	.	-9.5	1.38	0.7
O=C(Nc1cccnc1)c1sc2cccc(F)c2c1Cl	-0.3	132.6*	-8.1	82.8	0.85	9.2
COC(=O)c1ccc(S(=O)(=O)NCc2ccccn2)n1C	1.1	.	-8.4	.	.	-0.6
Fc1ccccc1-c1cc2ncccc2cn1	.	.	.	.	.	66.6*
CSc1nccc(N/N=C/c2ccccc2)n1	.	.	.	.	.	-2.7
CSc1ccc(CNc2ccccn2)cc1	0.4	129.0*	-22.6	40.8	1.98	3.6
O=C(CSc1nnc(SCc2cccc3ccccc23)s1)N/N=C/c1c[nH]c2ccccc12	0.5	98.0	-6.6	-3.2	1.13	47.0*
CC(/C=C/c1ccccc1F)=N\NC(=O)c1ccccc1	-0.1	133.2*	-13.5	79.6	2.7	2.8
SMILES	PERK inhibitor	STAT1 act	Mdm2 ligase inh	APP 5'UTR act	NF-kB expr up	AHR activator
CC(OC(=O)c1cc(S(=O)(=O)N2CCOCC2)ccc1F)C(=O)NC1CCCCC1C (stereo unspecified)	.	.	.	.	.	19.6
Cn1ncc(Br)c1C(=O)Nc1ccc(Cl)cn1	0.9	101.8	-4.5	23.7	1.23	64.8*
O=C(Nc1cccc(S(=O)(=O)N2CCCCCC2)c1)c1cncc(Br)c1	.	.	.	.	.	33.4
Cc1nnc(N/N=C\c2ccc(-c3ccccc3[N+](=O)[O-])o2)n1N	1.7	105.4	-9.6	-0.2	0.91	61.0*
c1ccc(-c2cccs2)nc1	1.8	.	-6.4	.	.	-1.6
CCOc1ccc(S(=O)(=O)N2CCCCC2)cc1NC(=O)Cc1cccc(C(F)(F)F)c1	.	.	.	.	.	1.4
COc1cccc(/C=N/N2CCN(c3ccccc3OC)CC2)c1	0.3	135.1*	-6.1	32.0	1.94	-1.3
